Published values gathered from unrelated publications.
Compare with care: the assays were run in different laboratories.
Target: Fibroblast growth factor receptor 2 (FGFR2, Homo sapiens, UniProt P21802)

SMILES	test	setting	measurement	result
CC(C)(C)c1cc(C=C(C#N)C#N)cc(Br)c1O	enzyme activity, inhibitor	0.5 µM	remaining activity	96.4%
C#Cc1n[nH]c2c(-c3cn([C@@H](C)c4ccccc4)c(=O)[nH]c3=O)cc(F)cc12	enzyme activity, inhibitor	0.1 µM	inhibition	1.6%
COCc1c(-c2cc3cc(C)cc(OC)c3s2)c2c(N)ncnn2c1CN1CCNC(=O)C1	cell-free assay, competition with immobilised ligand	1 µM	inhibition	99.8%
Cc1nn(C)cc1-c1nc2c(N3CCN(Cc4ccc(Cl)cc4)CC3)c(Cl)cnc2[nH]1	binding, competition with immobilised ligand	1 µM	remaining binding	45%
Nc1ncc(-c2nc(N3CCOCC3)nc(N3CCOCC3)n2)c(C(F)F)n1	cell-free assay, competition with immobilised ligand	10 µM	remaining binding	90%
COc1ncccc1-c1cnn2ccc(N3CCN(C(=O)OC(C)C)CC3)nc12	binding, competition with immobilised ligand	1 µM	remaining binding	82%
Cn1cc(-c2cccc(N3CCc4c(sc5c4CC(C)(C)C5)C3=O)c2CO)cc(Nc2ccncn2)c1=O	enzyme activity, inhibitor	1 µM	inhibition	14%
O=c1[nH]c2ccccc2n1C1CCN(Cc2ccc(-c3[nH]c4cc5ncnc5cc4nc3-c3ccccc3)cc2)CC1	cell-free assay	0.5 µM	remaining signal	94.2%
N#CC1(c2ccccn2)CCN(Cc2cc(C(=O)O)c(=O)n3ccccc23)CC1	cell-free assay, competition with immobilised ligand	1 µM	remaining binding	100%
Cn1cc(-c2cc(F)cc(N3CCn4c(cc5c4CCCC5)C3=O)c2CO)cc(Nc2ccc(N3CCN(C4COC4)CC3)cn2)c1=O	enzyme activity, inhibitor	0.1 µM	inhibition	15%
Cn1cncc1[C@](O)(COc1ccc(C#N)cc1-c1ccc(OC(F)(F)F)cc1)c1ccc(C#N)cc1	cell-free assay, competition with immobilised ligand	1 µM	remaining binding	86%
C#Cc1n[nH]c2c(-c3cn([C@@H](C)c4ccccn4)c(=O)[nH]c3=O)cc(F)cc12	enzyme activity, inhibitor	0.1 µM	inhibition	4.2%
